Published values pooled from the literature.
Lines come from different studies, so protocols differ.
Target: Mitogen-activated protein kinase kinase kinase 11 (MAP3K11, Homo sapiens, UniProt Q16584)

SMILES	assay	setting	endpoint	value
C#Cc1cc(-c2cc(Nc3nc(N[C@@H](C)c4ccc(F)cn4)ncc3Cl)n[nH]2)ccc1C=O	enzyme activity, inhibitor	0.2 µM	inhibition	72.5%
COc1ccc2[nH]c3c4[nH]c5ccc(OC)cc5c4c4c(c3c2c1)C(=O)NC4=O	binding	1 µM	remaining binding	5.6%
C=CC(=O)N1CCC[C@@H](n2nc(-c3ccc(Oc4ccccc4)cc3)c3c(N)ncnc32)C1	enzyme activity, inhibitor	1 µM	inhibition	0%
CCCCC(=O)Nc1ccc(-c2ccc3ncn(CCC)c(=O)c3c2)cn1	binding, competition with immobilised ligand	0.5 µM	remaining binding	82%
CC(C)S(=O)(=O)c1ccc2nccc(Nc3ccc4sc(C5CCCC5)nc4c3)c2c1	enzyme activity, inhibitor	1 µM	activity vs control	98%
CN1CCN(C(=O)c2ccc(NC(=O)Nc3ccc(N(C)c4ccnc(Nc5ccc(CS(C)(=O)=O)cc5)n4)cc3)cc2)CC1	binding	1 µM	remaining binding	91%
C=CC(=O)N1CCC([C@@H]2CCNc3c(C(N)=O)c(-c4ccc(Oc5ccccc5)cc4)nn32)CC1	enzyme activity, inhibitor	1 µM	inhibition	0%
C1=C/COCc2cc(ccc2OCCN2CCCC2)Nc2nccc(n2)-c2cccc(c2)COC/1	cell-free assay	0.1 µM	remaining signal	100%
